# In the library only some 2% were active in any assay of this set; here they are far more common.
# PKA-R2B activ = PKA-R2B complex activation. PKA-R2B holoenzyme dissociation, Cy5-IP20 fluorescence polarization; R2B truncated from residue 108, S112A mutant; 0% DMSO only, 100% 113 µM cGMP. activation, % at 11.4 µM. 0.079% of 340,000 active;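 active = activation above a cutoff set at the mean over all compounds plus 3 SD, cut at about 18% in these data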;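 also: higher means more holoenzyme dissociation and a rise in polarization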
# NTR1 ag = activates human neurotensin receptor 1 | P30989 | NTR1-U2OS beta-arrestin-GFP spot imaging, agonist mode | activation, % at 20 µM | 0.17% of 330,000 active;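 active = activation at or above 40% of the spot to cytoplasm intensity ratio, with at least 20 cells analyzed; inconclusive = wells under 20 cells, flagged as cytotoxic or low count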;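 also: 0% = DMSO without peptide and 100% = 100 nM NTR1 peptide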
# Target sequence (P30989 whole entry, looked up): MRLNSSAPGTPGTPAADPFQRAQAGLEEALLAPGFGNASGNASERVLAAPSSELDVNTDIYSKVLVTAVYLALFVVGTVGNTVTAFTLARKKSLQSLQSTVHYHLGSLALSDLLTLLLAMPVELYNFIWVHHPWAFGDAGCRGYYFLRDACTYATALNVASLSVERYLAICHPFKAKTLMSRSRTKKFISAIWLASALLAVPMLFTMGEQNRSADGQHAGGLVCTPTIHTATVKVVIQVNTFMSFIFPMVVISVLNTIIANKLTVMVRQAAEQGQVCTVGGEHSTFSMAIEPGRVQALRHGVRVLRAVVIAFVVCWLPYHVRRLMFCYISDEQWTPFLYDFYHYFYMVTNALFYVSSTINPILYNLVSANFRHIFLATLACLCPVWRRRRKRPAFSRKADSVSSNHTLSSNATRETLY
# CAL PDZ FP-1 = blocks peptide binding to human CAL PDZ domain | purified CAL PDZ, TMR-peptide fluorescence polarization, 1 h | inhibition, % at 20 µM | 0.02% of 330,000 active | AID 504414;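 active = highest replicate inhibition of at least 40%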;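 also: plate controls were DMSO neutral control wells for no effect and unlabeled competitor peptide control wells for full effect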
#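 Read-out basis: mP drop reported as inhibition | Assay system: Tagged CAL PDZ protein CerCALP, purified | Benchmarks: Unlabelled peptide for full inhibition, DMSO wells as neutral | Schedule: 1 h incubation at room temperature before polarization reading | Buffer or medium: Sodium phosphate/NaCl buffer pH 7.4 with TCEP, IgG, Thesit | Doses: Single point, 20 µM | Measured by: Fluorescence polarization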
# CAL PDZ FP-2 = blocks peptide binding to the human CAL PDZ domain; Q9HD26; purified CAL PDZ, TMR-peptide fluorescence polarization, 1 h; inhibition, % at 24.9 µM; 0.92% of 300,000 active; AID 602252;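 active = mean inhibition of at least 30% with at least half of replicates also reaching 30%; inconclusive = no clear call, values can overlap the other calls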;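 also: 0% = DMSO neutral control and 100% = excess unlabeled competitor peptide PRC23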
# PKA-R1A act = activators of PKA-R1A complex; P00514+P68181; PKA-R1A dissociation, Cy5-IP20 fluorescence polarization; scaled: DMSO 0%, 113 µM cGMP 100%; activation, % at 11.4 µM; 0.083% of 340,000 active;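 active = percent activation above the mean of all tested compounds plus 3 SD, cut at about 19% in these data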;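 also: higher means more PKAc released from R1A so a rise in polarization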
# dFosB act-1 = mouse delta FosB homodimer activation | P13346 | purified delta FosB, TAMRA-CDK5 oligo fluorescence polarization; percent of positive-control signal above neutral wells | activation, % at 25 µM | 0.99% of 340,000 active;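 active = mean activation above about 17%, with every replicate also reaching it, limit read from the data, passing the limit was not always enough; inconclusive = only one of the two conditions met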
# dFosB act-2 = delta FosB (mouse) homodimer activation | activation, % at 24.9 µM | 2,400 tested, under 10 active | shares compounds with dFosB act-1 | purified delta FosB, TAMRA-CDK5 oligo fluorescence polarization; normalised: neutral wells 0, positive control 100 | AID 588690;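 active = highest replicate activation at or above 34% and every replicate reaching that threshold; inconclusive = meets only one of the two criteria; inactive = meets neither criterion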;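 also: higher polarization means more probe DNA bound by delta FosB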
# The depositor's hits bear a star; ? = inconclusive; . = no result given.
SMILES,PKA-R2B activ,NTR1 ag,CAL PDZ FP-1,CAL PDZ FP-2,PKA-R1A act,dFosB act-1,dFosB act-2
Cc1ccc(C(=O)/C=C/c2ccc3ncccc3c2)cc1,-4,11,-1,-4,-2,-9,.
C[C@H](CO)N1C[C@H](C)[C@@H](CN(C)Cc2ccccc2)Oc2c(NC(=O)C3CC3)cccc2C1=O,-8,2,-1,-1,-14,4,.
COC(=O)c1ccccc1NC(=O)Cn1cnc2c(cnn2-c2ccc(C)c(C)c2)c1=O,.,3,.,.,.,.,.
CC(C)c1ccc(NC(=O)Cn2nnc(C(=O)NCc3ccc4c(c3)OCO4)c2N)cc1,6,0,-2,-15,5,31*,-3
COc1ccc(S(=O)(=O)N2CCN(C(=O)CNC(=O)c3ccc4c(c3)OCO4)CC2)cc1,-4,0,-2,-2,-5,-7,.
CCOC(=O)c1ccc(S(=O)(=O)NNC(=O)COc2ccc(C)cc2)cc1,-12,-1,-2,-2,17,61*,4
O=C(Cc1ccccc1)NC(NC(=S)Nc1cc(Cl)ccc1Cl)C(Cl)(Cl)Cl (centres undefined),-3,1,0,-2,-15,22*,0
CC(=O)Nc1ccc(C(=O)OCc2ccc(Cl)cc2)cc1,2,-2,0,-2,0,-3,.
Cc1ccc(C)c(NC(=O)COC(=O)c2ccc3c(c2)OCCO3)c1,4,-1,-1,-2,7,33*,-14
COc1cc(C(=O)NCc2ccc(C)cc2)ccc1OCc1c(C)noc1C,0,0,0,-1,1,25*,6
O=C(Nc1ccc(-c2nc3ccc(NC(=O)c4cccs4)cc3[nH]2)cc1)c1cccs1,2,5,-2,0,-4,47*,-1
O=C(Nc1ccncc1)c1ccc2c(c1)C(=O)N(C1CCCCC1)C2=O,-2,5,-1,-1,-14,26*,6
CC(=O)NCCc1nc2ccccc2[nH]1,5,0,-1,.,3,-9,.
CCC(C)(C)C1CCC2(CC1)NC(=O)N(CC(=O)N1CCN(S(=O)(=O)c3cc(C)ccc3C)CC1)C2=O (centres undefined),-2,-1,-2,-3,-4,45*,6
COc1ccc(S(N)(=O)=O)cc1C(=O)NNC(=O)C1COc2ccccc2O1 (centres undefined),-4,2,-4,0,2,-1,.
COc1ccc(NC(C)=O)cc1S(=O)(=O)NC(C)c1ccc(-n2ccnc2)cc1 (centres undefined),6,-1,1,2,-4,4,.
CC(=O)NC(C)(CC(=O)c1ccccc1)c1ccccc1 (centres undefined),0,0,0,-6,-6,-2,.
CCOc1ccc(C(=O)/C=C/Nc2ccc(S(=O)(=O)N=C(N)N)cc2)cc1,-4,1,-1,-5,-7,34*,6
Cc1ccc(C)c(S(=O)(=O)N2CCN(C(=O)Cn3c(=O)cnc4ccccc43)CC2)c1,-9,1,1,-4,-11,-7,.
Cc1ccc(C)c(N2CCN(C(=O)CCS(=O)(=O)c3ccc4c(c3)CCN4C(=O)C3CC3)CC2)c1,-4,2,-2,-5,15,-10,.
CCOCCn1c(CN2CCc3ccccc3C2)nc2c1c(=O)n(C)c(=O)n2C,-1,0,-1,-2,13,-7,.
S=c1nc(NCc2cccc(Cl)c2)c2ccccc2[nH]1,-5,0,-2,-4,-8,45*,0
CCOC(=O)c1c(CSC(=N)N)n(-c2ccccc2)c2cc(Br)c(OC(C)=O)cc12,7,31,0,-8,-8,30*,?
COc1cc(CCN2C(=O)c3cccc4cccc(c34)C2=O)c(S(=O)(=O)NCCCO)cc1OC,-1,5,-5,-3,-10,20*,-1
COc1ccc(C(=O)NCCNc2nc3cc(C)c(C)cc3cc2C)cc1,3,3,-1,-4,-2,25*,4
SMILES,PKA-R2B activ,NTR1 ag,CAL PDZ FP-1,CAL PDZ FP-2,PKA-R1A act,dFosB act-1,dFosB act-2
CCn1cc(C(=O)N[C@H](C(=O)NCCCOC)C(C)C)c(=O)c2cc3c(cc21)OCO3,2,0,-1,-2,2,0,.
O=C(NCC1CCCO1)C1CCN(C2CCN(Cc3cccs3)CC2)CC1 (centres undefined),2,0,0,-5,-11,10,.
COc1ccc(NS(=O)(=O)c2cc(NC(=O)c3cc(=O)c4ccccc4o3)ccc2OC)cc1,6,2,-11,2,-13,48*,6
O=C(COc1ccccc1)NNc1c2ccccc2nc2ccccc12,-3,14,1,.,-4,-3,.
COc1ccc2nc(NC(=O)CS(=O)(=O)Cc3ccccc3)sc2c1,-5,-1,0,.,-10,74*,-2
COc1cc2c(cc1OC)C(c1ccc(-c3cc(Cl)ccc3Cl)o1)=NCC2,-2,4,0,0,-2,2,.
Cc1ccc(NC(=O)c2ncn(CC(=O)NCc3ccc4[nH]ccc4c3)n2)cc1C,-9,2,0,-2,-9,1,.
S=C(N/N=C/c1ccccc1Cl)Nc1cccc(Cl)c1Cl,5,4,-1,-4,0,36*,3
CN(Cc1ccccc1)C(=O)CN1C(=O)NC2(CCCC2)C1=O,-10,3,-1,-1,-18,-2,.
COc1ccc(S(=O)(=O)N(C)C)cc1NC(=O)C1CCN(c2ncnc3sc(C)c(C)c23)CC1,-9,.,-2,.,-10,47*,0
CCOC(=O)c1ccc(NC(=O)CSc2nc(N3CCOCC3)nc(N3CCOCC3)n2)cc1,0,0,-1,-4,-15,24*,2
CNC(=O)C1CC(=O)N(c2ccc(OCC(=O)Nc3ccc(OC)cc3)cc2)C1 (centres undefined),7,1,-1,-3,-2,-11,.
O=C(COC(=O)c1cc(=O)[nH]c2ccccc12)Nc1nc(-c2ccc(F)cc2)cs1,0,.,-5,-1,10,41*,2
Cc1ccc(C(=O)NC2CCCCCCC2)c(Cl)c1,-3,0,.,-7,-3,3,.
CC1(C)CC(=O)C2=C(C1)NC(Nc1nc3ccccc3o1)=NC2c1ccccn1 (centres undefined),-3,1,0,4,-2,1,.
Cc1cc(Br)cc(Br)c1OCC(=O)NNC(=O)CCC(=O)NCc1ccccc1,-8,-1,-2,1,-7,25*,1
Cc1cc(OC(C)C(=O)NCCCn2ccnc2)c2c(C)c(C)c(=O)oc2c1 (centres undefined),3,0,0,-5,-10,-12,.

# Source: PubChem BioAssay
